An excerpt weighted towards active compounds, which were near 5.9% of everything screened.
PTK2B oligo ant: antagonists of human Pyk2 oligomerization; actives 0.83% (n = 99,000); Q293 cells, Pyk2 FERM NanoBiT luminescence; stronger effect = lower value; z-score (the deposit names both 25 µM and 10 µM);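 active = Z-score of -3 or lower, scaled per plate to the spread of control and sample wells; inactive = z-score above -3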;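 also: negative z-score means lost luminescence so less FERM oligomerization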
Lung fibro prol: blocks proliferation of human lung fibroblasts | viability, % at 10 µM | AID 719 | actives 1.1% (n = 85,000) | LL 47 human lung fibroblast viability, ATP luminescence; stronger effect = lower value;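 active = viability at or below 50% in the single dose screen; inactive = viability above 50%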;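 also: compound exposure lasted 72 h before the ATP readout; 100% = median luminescence of untreated cell-only wells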
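Material: human lung fibroblast line LL 47, low passage; Evaluation: viability percentage against median untreated-cell control; Buffer or medium: 15% FBS in IMEM; Incubation: 72 h compound exposure at 37 °C after overnight plating; Dosing: 0.1% DMSO in all compound wells; Measured by: CellTiter-Glo luminescence.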
MT1-MMP txn act: MT1-MMP promoter transcription activation | HT1080 MT1-MMP promoter luciferase reporter, luminescence, overnight; stronger effect = higher value | activation factor at 10 µM | actives 0.16% (n = 86,000) | AID 750;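 active = activation factor of at least 2 for MT1-MMP transcription at 10 µM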
HUVEC prolif 384: inhibitors of human endothelial cell proliferation. HUVEC proliferation, CellTiter-Glo luminescence, 72 h; stronger effect = lower value. actives 1.1% (n = 86,000). viability, % at 10 µM (by protocol);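 active = viability at or below 30%; inactive = viability above 30%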;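 also: 100% = median luminescence of DMSO-only cell control wells on each plate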
H69AR inhibit: growth inhibitors of human H69AR lung tumor cells; H69AR lung tumor viability, ATP luminescence, 72 h; stronger effect = lower value; viability, % at 10 µM; actives 6% (n = 85,000); AID 598;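 active = viability at or below 40%; inactive = viability above 40%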;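 also: multidrug resistant small cell line overexpressing MRP-1 efflux transporter; 100% = mean luminescence of untreated control wells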
Jurkat viability: reduces viability or proliferation of Jurkat cells. inhibition, % at 4 µM. actives 1.2% (n = 56,000). Jurkat E6.1 viability, ATP luminescence, 48 h. AID 463;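 active = inhibition above the mean inhibition of all tested compounds plus 3 SD, cut at about 28% in these data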
* hit, by the source's call; nt = not tested or not shown.

SMILES	PTK2B oligo ant	Lung fibro prol	MT1-MMP txn act	HUVEC prolif 384	H69AR inhibit	Jurkat viability
CC(C)Cn1nc(NC(=O)C(C)(C)C)c2cc3ccccc3nc21	-0.77	100	1.2	102	53	nt
CCc1ccc(NC2=NC(C(=O)NC3CCCCC3)CC(=O)N2)cc1 (centres undefined)	-0.13	105	1.2	94	87	7
O=C(NCC(F)(F)F)N1CCOCC1	0.96	105	1	94	94	nt
Cc1ccc(Cn2ccc(NC(=O)CCSc3nc(-c4ccco4)cc(C(F)(F)F)n3)n2)cc1	1.1	96	1.3	55	14*	4
O=C(NCc1cccs1)c1noc2c1CCCC2	0.66	92	1.1	96	48	68*
CCOC(=O)/C(=N/Nc1ccccc1)c1csc(Nc2ccccc2)n1	-0.6	92	1	81	11*	nt
COc1cc(C(=O)Oc2cccc(C=O)c2)cc(OC)c1OC	-0.1	86	1.1	73	25*	nt
COc1ccc(N2C(=O)c3ccccc3NC2c2ccc(OC)c(CSc3ccccn3)c2)cc1 (centres undefined)	-3.2*	nt	nt	nt	nt	nt
Nn1c(-c2cccs2)nc2sc3c(c2c1=O)CCCC3	-0.34	84	1.5	69	31*	11
O=S(=O)(Nc1ccc2c(c1)OCCO2)c1ccc(F)cc1	-1.2	94	1.2	98	104	nt
O=S(=O)(c1ccccc1)n1ccc2ccccc21	-0.28	91	1.3	93	89	-7
CCCc1nn(C)c(C(=O)Nc2cccc3ccccc23)c1Cl	-0.19	nt	nt	nt	nt	nt
Cc1cc(C)c(C(=O)CSC2=NC(N)=C(C#N)C3(CCCCC3)C2C(N)=O)cc1C (centres undefined)	-0.04	101	1.2	90	12*	nt
COc1ccc(-c2nnn(CC(=O)N(Cc3ccc(F)cc3)C(C(=O)NC3CCCC3)c3ccc(F)cc3)n2)cc1 (centres undefined)	0.07	12*	nt	64	27*	nt
COc1cc(OC)c(OC)cc1/C=N/N(C)c1ccccc1	-1	99	1.2	89	82	nt
Cc1nc2c(ccc3nc(NC(=O)c4ccc5c(c4)OCCO5)sc32)s1	-2.1	92	0.3	7.8*	8.2*	-9
COC(=O)C1CCN(C(=O)COc2ccc(Cl)cc2)CC1	0.22	95	1.1	100	95	3
O=c1c(Cl)c(NCCCO)cnn1-c1nc2ccccc2[nH]1	2.5	26*	1.1	63	0.6*	nt
O=C(NCc1ccccc1)c1ccc(S(=O)(=O)N2CCCc3ccccc32)cc1	-1.6	93	1.2	91	61	nt
COc1ccc(-c2nnc(SCC(=O)Oc3ccc(C)cc3)o2)cc1	1.9	95	1.2	98	102	nt
COC(=O)c1ccc(C(NC(=O)OCc2ccccc2)/C(=C/[C@@H](C)C(=O)NCc2cc(F)cc(F)c2)c2cccnc2)cc1 (some centres undefined)	nt	nt	1.3	nt	nt	nt
CCOC(=O)c1nc(S(C)(=O)=O)ncc1Cl	-0.64	65	0.9	78	1.6*	100*
COC(=O)C1CCN(C(=O)COc2cc3sc(C)nc3c3sccc23)CC1	-0.89	99	1.1	89	35*	6
S=c1[nH]nc(C2CCCCC2)n1/N=C/c1ccc(Br)s1	0.46	nt	nt	nt	nt	nt
CC(C)CCNC(=O)C(c1ccncc1)N(Cc1cccs1)C(=O)Cn1nnc(-c2ccc(F)cc2)n1 (centres undefined)	0.57	75	1.4	88	40*	nt
SMILES	PTK2B oligo ant	Lung fibro prol	MT1-MMP txn act	HUVEC prolif 384	H69AR inhibit	Jurkat viability
Cc1cc(C)c2c(n1)sc1c(N3CCOCC3)ncnc12	nt	83	1	22*	78	-2
COc1cccc(-n2c(SCC(N)=O)nc3c([nH]c4ccccc43)c2=O)c1	-0.11	66	1.3	72	23*	nt
c1ccc(-c2nnc(-c3ccccn3)nn2)nc1	nt	100	1.1	80	44	nt
Cc1cc(NC(=O)CSc2nc(-c3ccco3)cc(C(F)(F)F)n2)no1	0.3	nt	nt	nt	nt	59*
COC(=O)c1ccc(C(NC(=O)c2ccco2)[C@]2(C)C[C@H]2C2CCCCC2)cc1 (some centres undefined)	nt	nt	1.1	nt	nt	nt
Cc1ccc2[nH]c3c(N4CCCCCC4)ncnc3c2c1	nt	78	1.4	32*	41	nt
CCCNC(=O)c1ccccc1NC(=O)c1ccccc1N(C)S(=O)(=O)c1ccc(C)cc1	0.15	nt	nt	nt	nt	nt
COc1ccccc1NC(=O)c1cc2ccc(O)cc2o/c1=N\O	-2.3	96	1.3	81	36*	12
CCC1(C)OCC(Cn2c3ccccc3c3ccccc32)O1 (centres undefined)	nt	86	1.1	65	25*	nt
CCc1c(C(=O)O)[nH]c2ccc(Br)cc12	0.33	nt	1.2	nt	nt	nt
Cc1cc(/C=N/n2cnnc2)c(C)n1-c1ccc(OCc2ccc(Cl)cc2Cl)cc1	-0.02	73	nt	2.6*	5.8*	nt
Cc1ccc(-c2nc(N/N=C/c3cccnc3)c3ccccc3n2)cc1	-2.9	50	0.9	57	26*	nt
CC(C)OC(=O)CCCNc1ccc([N+](=O)[O-])cc1[N+](=O)[O-]	0.23	nt	nt	nt	nt	nt
O=C(Nc1ccc(-c2noc(COc3ccccc3Cl)n2)cc1)c1ccco1	-0.91	99	1.2	35	29*	nt
O=C(NC1CCCCC1)c1sc(=S)n2c1[nH]c(=O)c1ccccc12	-3*	102	1	69	43	0
C=CCOC(=O)c1[nH]c2c(c1C)C(=O)CC(c1ccco1)C2 (centres undefined)	nt	55	0.4	46	30*	100*
Cc1nc(N)sc1N=Nc1ccc(F)cc1	-0.18	nt	nt	nt	nt	nt
Cc1ccc(-c2csc3ncnc(Sc4nnc(CN5CCCCCC5=O)o4)c23)cc1	-2.9	31*	nt	61	-0.2*	71*
O=C(Oc1c(Cl)cc(Cl)c2cccnc12)c1ccco1	-2.6	43*	1.2	30	1.8*	nt
CCOC(=O)COc1ccc2c(c1)c(C(=O)OCC)c(C)n2CC	0.9	nt	1.1	nt	nt	-4
CCCCNC(=O)NS(=O)(=O)c1cnccc1Sc1ccc(Cl)cc1	0.48	nt	nt	nt	nt	nt
Cc1ccc(S(=O)(=O)N2CCCC2C(=O)OCc2ccco2)cc1 (centres undefined)	1.5	102	1.1	89	69	4
COc1ccc2[nH]c(=O)c(CN(CCCN(C)C)C(=O)Nc3ccc(F)cc3)cc2c1	-0.77	94	1.1	105	71	4
O=C1CC(c2ccncc2)c2cc3c(cc2N1)OCCO3 (centres undefined)	-0.15	103	0.9	84	93	-5
N=c1c2c(ncn1CCN1CCOCC1)Oc1ccc3ccccc3c1C2c1ccccc1 (centres undefined)	-1.9	64	1	6.1*	2.3*	nt
CCOC(=O)C1=C(CSc2nc(-c3ccccc3)ccc2C#N)OC(N)=C(C#N)C1c1ccc(OC)cc1 (centres undefined)	-1.5	102	1.1	92	87	nt
COC(=O)[C@@]1(Cc2ccc(F)cc2)[C@H]2c3cc(C(=O)N(C)C)n(Cc4ccc(C)c(F)c4F)c3C[C@H]2CN1C(=O)c1ccccc1	nt	nt	1.1	nt	nt	nt
C=CCc1ccc(OCC(O)CN2CCCCC2)c(OC)c1 (centres undefined)	0.06	101	1.1	91	83	-1
O=C(CSc1nnc(-c2cccs2)o1)N1CCCCC1	nt	94	1.6	95	104	2
